Results of several laboratories.
Lines come from different studies, so protocols differ.

With `CNC(=O)[C@H](Cc1c[nH]cn1)NC(=O)CN(CCCc1ccccc1)CC(=O)O` the AUC was 3600 ng·h/mL (male C57BL/6 mouse, plasma; intraperitoneal, 30 mg/kg).
With `OC[C@H]1O[C@@H](c2ccc(Cl)c(Cc3ccc(O[C@H]4CCOC4)cc3)c2)[C@H](O)[C@@H](O)[C@@H]1O` the AUC was 741 ng·h/mL (CD-1 mouse, plasma; oral, 10 mg/kg).
The AUC(0-inf) of `CCc1cc(C(=O)NC)c2nccc(N3CCc4c(cc(Cn5ccnc5)cc4-c4cn(C)nc4C(F)(F)F)C3=O)c2c1` is reported as 527 µg·h/mL (male CD-1 mouse, plasma; oral, 150 mg/kg).
With `CC1(C)c2nc(-c3ccc(F)cc3)c(Nc3ccc(F)cc3)n2CCN1C(=O)CN` the AUC was 0.78 µM·h (mouse, plasma; oral, 2 mg/kg).
With `Cc1noc([C@H](Cc2c[nH]cn2)NC(=O)CN(CCCc2ccccc2)CC(=O)O)n1` the AUC was 1900 ng·h/mL (male C57BL/6 mouse, plasma; intraperitoneal, 30 mg/kg).
`NC[C@@H]1O[C@H](O[C@H]2[C@@H](O)[C@H](O[C@@H]3[C@@H](O)[C@H](N)C[C@H](N)[C@H]3O[C@H]3O[C@H](CO)[C@@H](O)[C@H](O)[C@H]3N)O[C@@H]2CO)[C@H](N)[C@@H](O)[C@@H]1O` gave an AUC of 30600 ng·h/mL (male BALB/c mouse, plasma; intravenous, 15 mg/kg).
For `Cc1nc(-c2cnc(NC(C)C)n(C)c2=O)ccc1Oc1ccnc(-c2cnn(C)c2)c1`, the AUC(0-inf) was 285 µg·h/mL (female mouse, plasma; oral, 30 mg/kg, single dose).
With `CC(C)(O)c1cn(-c2ccc(-c3ccc(CO)c(S(C)(=O)=O)c3)cc2)c(Cc2ccccc2Cl)n1` the AUC was 13 µM·h (male C57BL/6 mouse, serum; oral, 10 mg/kg).
`CC(C)(C)c1ccc(O)c(CN(Cc2cc(C(C)(C)C)ccc2O)C2CCC(NC(N)=O)CC2)c1` (stereo not drawn) has an AUC(0-inf) of 6.19 µg·h/mL (male C57BL/6 mouse, plasma; intraperitoneal, 5 mg/kg, single dose).
The AUC of `CC(C)(O)c1cn(-c2ccc(-c3cc(F)c(CO)c(S(C)(=O)=O)c3)cc2)c(C(C)(C)c2cccc(F)c2Cl)n1` is reported as 6.9 µM·h (male C57BL/6 mouse, serum; oral, 10 mg/kg).
`Cc1ccc2cncc(N3CCc4c(cc(Cn5ccnc5)cc4-c4cn(C)nc4C(F)(F)F)C3=O)c2c1` has an AUC(0-inf) of 36.3 µg·h/mL (male CD-1 mouse, plasma; oral, 50 mg/kg).
`CC[C@H](C)[C@@H]1NC(=O)[C@@](C)(NC(=O)[C@H](CCCNC(=N)N)NC(=O)[C@H](CC(C)C)NC(=O)[C@@H](NC(=O)[C@H](CCC(N)=O)NC(=O)[C@H](CC(C)C)NC(C)=O)[C@@H](C)O)CCCC=CCCC[C@@](C)(C(=O)N[C@@H](CC(C)C)C(=O)N[C@@H](Cc2ccc3ccccc3c2)C(N)=O)NC(=O)[C@H](CCCNC(=N)N)NC(=O)[C@H](CCC(N)=O)NC1=O` gave an AUC(0-inf) of 126 µg·h/mL (male BALB/c mouse, plasma; intravenous, 5 mg/kg).
